Data set [1] deals with DIO male Golden Syrian hamsters. Kind of data set: Plasma lipid parameters in high fat-fed DIO hamsters, experiment C. It counts as in vivo, hamster. Conditions: end of treatment week 5, 6 mg/kg intraperitoneal.
The test system is the same in data set [2]. Kind of data set: Oral glucose tolerance test in DIO hamsters. It counts as in vivo, hamster. The following applies: TRC210258 6 mg/kg intraperitoneal, sitagliptin 3 mg/kg oral. Put shortly:
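Hamsters made obese on 45% kcal-fat diet for 8±2 weeks. Double-dummy dosing: i.p. vehicle 0.9% Na-CMC + 0.1% Tween-80 in PBS pH 7.4, oral vehicle 0.5% Tween-80 + 0.5% Na-CMC in water. Oral glucose tolerance test done during treatment. Retro-orbital sampling under mild anaesthesia into K-EDTA. Plasma glucose by autoanalyzer; insulin by hamster-specific ELISA.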

For data set [3] the test system is unchanged. Kind of data set: Oral fat tolerance test. It counts as in vivo, hamster. Conditions: week 4, 6 mg/kg intraperitoneal. The essentials: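 Male Golden Syrian hamsters fed 45% kcal-fat diet for 8±2 weeks. Test compound given i.p. in 0.9% Na-CMC + 0.1% Tween-80 in PBS pH 7.4, with oral vehicle dummy. At end of week 4: 6 h fast, pre-load sample, oral olive oil 5 mL/kg, samples at 60–240 min. Retro-orbital bleeds under mild anaesthesia; K-EDTA plasma triglyceride by autoanalyzer.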

Data set [4] is described as follows: Pharmacokinetics in DIO mice. It counts as in vivo, mouse.
For data set [5], the system named is NCI-H716 human enteroendocrine cell line. Kind of data set: TGR5-mediated GLP1 secretion. It counts as cell-based. Conditions: NCI-H716 cells, 1 hour, in presence of 0.05% sitagliptin; versus vehicle. Put shortly:
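NCI-H716 human enteroendocrine cells exposed 1 h to vehicle, test compound or lithocholic acid (positive control), with 0.05% DPP-4 inhibitor sitagliptin present. Active GLP1 in culture supernatant measured by ELISA, expressed in pM. Two experiments, each in duplicate, averaged.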

The next data set addresses T1, human TGR5 receptor (Homo sapiens, UniProt Q8TDU6).
T1 sequence (Q8TDU6 1-330): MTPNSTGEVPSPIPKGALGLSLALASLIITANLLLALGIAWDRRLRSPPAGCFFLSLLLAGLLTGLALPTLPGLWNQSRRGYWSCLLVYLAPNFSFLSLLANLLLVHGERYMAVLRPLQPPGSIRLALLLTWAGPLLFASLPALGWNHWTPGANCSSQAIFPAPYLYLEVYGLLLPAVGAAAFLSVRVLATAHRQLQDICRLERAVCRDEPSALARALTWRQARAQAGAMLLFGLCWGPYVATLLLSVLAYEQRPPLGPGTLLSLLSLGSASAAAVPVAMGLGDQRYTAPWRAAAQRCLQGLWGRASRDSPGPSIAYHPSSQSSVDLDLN
It counts as cell-based.

The test system of data set [6] is high-fat DIO C57bl/6J mice. Kind of data set: Glycemic control. The following applies: 4 weeks of treatment, 9 mg/kg oral once daily. It counts as in vivo, mouse. Put shortly:
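DIO C57bl/6J males on 45% kcal-fat diet for 8±2 weeks before study, diet continued. Oral dosing once daily for 4 weeks in 0.5% w/v Tween-80 + 0.5% w/v Na-CMC in water. OGTT: 6 h fast, dose, 0-min sample 15 min later, glucose 2 g/kg, tail-snip samples at 15–120 min. K-EDTA plasma; glucose by autoanalyzer, fasting insulin by rat/mouse ELISA.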

The nature of data set [7]: Pharmacokinetics in DIO hamsters. It counts as in vivo, hamster.
[8] abbreviates: DIO mice, 9 mg/kg orally, mean ± standard deviation.
[9] abbreviates: DIO hamsters, 6 mg/kg intraperitoneally, mean ± standard deviation.

Molecules are shown by their SMILES.

Data on two compounds can be found in publication PMC3873233 (Diabetes, Metabolic Syndrome and Obesity: Targets and …, 2013).

The Cmax is the peak of the concentration-time curve. The Tmax is the time from dosing to the highest level. In general, EC50 refers to the concentration that produces a half-maximal response. A low value points to a more potent agent. Take `CN(C(=O)c1c(Oc2ccc(F)cc2)nc2ncccn12)c1ccc(Cl)cc1` [TRC210258, N-(4-chlorophenyl)-2-(4-fluorophenoxy)-N-methylimidazo [1,2-a] pyrimidine-3-carboxamide]: in data set [1], the “improvement (reduction) in LDL cholesterol vs vehicle control” value was found to be 26.2%, the “improvement (reduction) in non-HDL cholesterol vs vehicle control” value is reported as 32%, the “improvement (reduction) in total cholesterol vs vehicle control” value was 25.4% and the “improvement (reduction) in triglycerides vs vehicle control” value was 28.3%. Moreover, the “AUC(0–120 min) for insulin in oral glucose tolerance test” value in data set [2] is listed as “higher”. Moreover, the “time taken to reach peak plasma triglyceride levels after oral fat loading” value in data set [3] amounted to 120 min. In data set [4] (C57bl/6J, mouse, plasma, po, 9 mg/kg), the Cmax was found to be 59.4 ± 22.2 ng/mL. Moreover, in data set [4] (setting [8]), the AUClast is 525.7 ± 127.0 ng·h/mL and the Tmax worked out at 2.25 ± 1.25 h. For the same compound, the GLP1 secretion result in data set [5] was “significant induction of GLP1 secretion”. The compound further gave an EC50 on human TGR5 receptor of 221 nM. Further, the “Homeostasis Model of Assessment-Insulin Resistance (HOMA-IR)” value in data set [6] is “trend toward amelioration”. Also, in data set [7] (setting [9]), the AUClast amounted to 726.2 ± 223.8 ng·h/mL and the Tmax was 1.5 ± 0.71 h. Also, in data set [7] (Golden Syrian, hamster, plasma, ip, 6 mg/kg), the Cmax came out at 78.7 ± 31.8 ng/mL. Further, the “oral bioavailability in hamsters compared with mice” value in data set [7] (hamster, oral) is reported as “lower oral bioavailability”.
With `N[C@@H](CC(=O)N1CCn2c(nnc2C(F)(F)F)C1)Cc1cc(F)c(F)cc1F` [sitagliptin, reference compound], the “AUC(0–120 min) for insulin in oral glucose tolerance test” value in data set [2] is “higher”.
